Assay results published in ChEMBL document CHEMBL1955770, “Inhibition of S/G2 phase CDK4 reduces mitotic fidelity” (J Biol Chem, 2006).
Activity calls are given as the source filed them. No cut-off for these calls is given here.

What was measured:
[1] = Cell cycle arrest in human SK-MEL-13 cells assessed as accumulation at S phase at 2 uM treated 1 hr and measured 10 hr post double hydroxyurea-synchrony release using propidium iodide staining by FACS analysis (reference value: 16 %); format: functional, cell-based
Procedure, shortened: (§1)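 SK-Mel-13 cells synchronized with 2 mM hydroxyurea, then treated with 2 μM CDK4 inhibitor or left untreated 1 h after release. Harvested at indicated times post-release, ethanol-fixed, propidium iodide/RNase stained, and DNA content read by FACS. Proportions of G1, S and G2/M cells derived with ModFit.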

HeLa [2] = assay: Cell cycle arrest in human HeLa cells assessed as accumulation at S phase at 2 uM treated 4 hr and measured 8 hr post double thymidine-synchrony release using propidium iodide staining by FACS analysis (reference value: 8 %); format: functional
Procedure, shortened: (§2)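 Cells harvested at set times post-release, fixed in 70% ethanol, stained with 5 μg/ml propidium iodide plus 0.5 mg/ml RNase A, and analysed by flow cytometry. Cell-cycle phase fractions calculated by ModFit.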

MDA-MB-453 [3] = assay: Toxicity in human MDA-MB-453 cells at IC50 after 3 days by MTT assay; format: cell-based; conditions: mda-mb-453, 72 h
HeLa [4] = assay: Cell cycle arrest in human HeLa cells assessed as accumulation at G2/M phase at 2 uM treated 4 hr and measured 10 hr post double thymidine-synchrony release using propidium iodide staining by FACS analysis (reference value: 31 %); format: functional; procedure, shortened: as §2
A2058 = assay: Cell cycle arrest in human A2058 cells assessed as accumulation at G2/M phase at 2 uM treated 1 hr and measured 10 hr post double hydroxyurea-synchrony release using propidium iodide staining by FACS analysis (reference value: 65 %); format: functional
[5] = Cell cycle arrest in Rb-competent human SK-MEL-13 cells assessed as accumulation at G1 phase at 2 uM after 24 hrs by FACS analysis; format: functional
Procedure, shortened: (§3)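 Ethanol-fixed cells stained with propidium iodide/RNase A, DNA content read by FACS, phase and sub-diploid fractions calculated with ModFit.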

HeLa [6] = assay: Cell cycle arrest at G2 phase in human HeLa cells assessed as delay in phosphotyrosine 15 CDK1 accumulation at 2 uM treated at early S phase measured after 6-14 hr post thymidine-synchrony release by immunoblot method; format: functional, cell-based
Procedure, shortened: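 HeLa cells synchronized by double thymidine block and released, treated with 2 μM inhibitor in early S phase, or left untreated. Harvested at set times after release, lysed in NETN with phosphatase and protease inhibitors, run on SDS-PAGE and immunoblotted for cyclin B1 and phosphotyrosine 15 CDK1/2, with cyclin D3 as loading control. Detection by HRP secondary and ECL.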

[7] = target: Tyrosine-protein kinase Lck (Homo sapiens, UniProt P06239); assay: Inhibition of Lck using fluorescent substrate by IMAP assay
Tyrosine-protein kinase Lck, sequence (P06239 whole entry): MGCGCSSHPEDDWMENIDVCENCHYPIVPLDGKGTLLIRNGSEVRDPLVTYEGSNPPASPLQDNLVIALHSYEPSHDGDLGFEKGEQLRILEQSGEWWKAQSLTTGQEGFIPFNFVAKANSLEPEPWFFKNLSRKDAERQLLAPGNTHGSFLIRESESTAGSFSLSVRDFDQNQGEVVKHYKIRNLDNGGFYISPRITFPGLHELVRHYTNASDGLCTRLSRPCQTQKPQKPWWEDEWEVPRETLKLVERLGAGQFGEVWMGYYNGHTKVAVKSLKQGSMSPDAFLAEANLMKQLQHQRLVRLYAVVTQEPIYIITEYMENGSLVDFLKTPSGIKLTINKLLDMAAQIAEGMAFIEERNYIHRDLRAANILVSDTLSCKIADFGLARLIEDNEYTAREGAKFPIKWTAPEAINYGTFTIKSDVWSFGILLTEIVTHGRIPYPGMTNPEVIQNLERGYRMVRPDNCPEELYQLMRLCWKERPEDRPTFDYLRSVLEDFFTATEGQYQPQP
Procedure, shortened: (§4)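 Run in-house using IMAP: phosphorylated fluorescent peptide substrate binds preferentially to immobilized metal beads, which quantifies kinase activity. ATP at 3× the Km of each enzyme.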

RKO = assay: Toxicity in human RKO cells at 8 uM by MTT assay; format: cell-based
SW480 [8] = assay: Toxicity in human SW480 cells at 8 uM by MTT assay; format: cell-based; conditions: sw480, 8 µM
MDA-MB-453 [9] = assay: Antiproliferative activity against human MDA-MB-453 assessed as inhibition of S phase cells after 48 hrs by MTT assay; format: functional, cell-based; conditions: MDA-MB-453, 48 h
Procedure, shortened: (§5)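 Cells grown in DMEM with 3 mM HEPES and 10% Serum Supreme at 37 °C, 5% CO2. Proliferation read by MTT assay 48 h after drug addition; IC50 given as mean of two separate determinations, each in duplicate.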

HeLa [10] = assay: Cell cycle arrest in human HeLa cells assessed as accumulation at G2/M phase at 2 uM treated 6 hr and measured 12 hr post double thymidine-synchrony release using propidium iodide staining by FACS analysis (reference value: 17 %); format: functional; procedure, shortened: as §2
[11] = Cell cycle arrest in Rb-competent human SK-MEL-13 cells assessed as accumulation at G2/M phase at 2 uM after 24 hrs by FACS analysis; format: functional; procedure, shortened: as §3
SW480 [12] = assay: Toxicity in human SW480 cells at IC50 after 3 days by MTT assay; format: cell-based; conditions: sw480, 72 h
HeLa [13] = assay: Cell cycle arrest at G2 phase in human HeLa cells assessed as time taken to reach peak mitosis at 2 uM treated at early S phase post thymidine-synchrony release by immunoblot method (reference value: 9-10 hrs); format: functional
[14] = target: Cyclin-dependent kinase 4/cyclin D1 (Homo sapiens, UniProt P11802); assay: Inhibition of human GST-tagged CDK4-cyclin D1 using his-tagged Rb as substrate after 30 mins by scintillation counting method; format: protein-complex assay
Cyclin-dependent kinase 4/cyclin D1, sequence (P11802 whole entry): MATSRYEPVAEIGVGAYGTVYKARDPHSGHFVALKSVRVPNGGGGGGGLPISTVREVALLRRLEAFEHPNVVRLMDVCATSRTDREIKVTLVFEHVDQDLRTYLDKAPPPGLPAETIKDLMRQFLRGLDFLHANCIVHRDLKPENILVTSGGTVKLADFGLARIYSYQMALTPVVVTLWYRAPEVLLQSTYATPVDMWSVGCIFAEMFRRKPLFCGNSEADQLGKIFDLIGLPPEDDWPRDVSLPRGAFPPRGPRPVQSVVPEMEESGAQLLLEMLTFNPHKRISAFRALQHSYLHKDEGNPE
Cyclin-dependent kinase 4/cyclin D1, sequence (P24385 whole entry, further chain): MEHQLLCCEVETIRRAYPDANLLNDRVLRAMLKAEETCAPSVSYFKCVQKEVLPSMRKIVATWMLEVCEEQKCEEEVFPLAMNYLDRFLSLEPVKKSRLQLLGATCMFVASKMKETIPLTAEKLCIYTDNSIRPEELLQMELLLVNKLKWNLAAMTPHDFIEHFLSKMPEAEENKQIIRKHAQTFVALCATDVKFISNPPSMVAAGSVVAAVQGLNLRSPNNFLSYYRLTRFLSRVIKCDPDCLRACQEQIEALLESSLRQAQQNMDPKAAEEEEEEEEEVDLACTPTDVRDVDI

[15] = Cell cycle arrest in Rb-competent human SK-MEL-13 cells assessed as accumulation at sub-diploid phase at 2 uM after 24 hrs by FACS analysis; format: functional; procedure, shortened: as §3
HeLa [16] = assay: Cell cycle arrest in human HeLa cells assessed as accumulation at S phase at 2 uM treated 6 hr and measured 8 hr post double thymidine-synchrony release using propidium iodide staining by FACS analysis (reference value: 8 %); format: functional; procedure, shortened: as §2
HeLa [17] = assay: Cell cycle arrest in synchronized human HeLa cells assessed as time required to reach anaphase/telophase at 2 uM by time-lapse microscopy (reference value: 78+/-51 mins); format: functional
HCT-116 = assay: Toxicity in human HCT116 cells at 8 uM by MTT assay; format: cell-based; conditions: hct-116, 8 µM
[18] = Cell cycle arrest in human SK-MEL-13 cells assessed as accumulation at S phase at 2 uM treated 1 hr and measured 8 hr post double hydroxyurea-synchrony release using propidium iodide staining by FACS analysis (reference value: 74 %); format: functional, cell-based; procedure, shortened: as §1
[19] = Cell cycle arrest in human SK-MEL-13 cells assessed as accumulation at G2/M phase at 2 uM treated 1 hr and measured 12 hr post double hydroxyurea-synchrony release using propidium iodide staining by FACS analysis (reference value: 50 %); format: functional, cell-based; procedure, shortened: as §1
HeLa [20] = assay: Cell cycle arrest in human HeLa cells assessed as accumulation at G2/M phase at 2 uM treated 2 hr and measured 10 hr post double thymidine-synchrony release using propidium iodide staining by FACS analysis (reference value: 31 %); format: functional; procedure, shortened: as §2
[21] = Inhibition of p38 MAPK using fluorescent substrate by IMAP assay; procedure, shortened: as §4
HeLa [22] = assay: Induction of abberent mitosis in human HeLa cells expressing GFP-H2B assessed as normal survivin staining cells at 2 uM by immunofluorescence method (reference value: 7%); format: functional
[23] = target: Hepatocyte growth factor receptor (Homo sapiens, UniProt P08581); assay: Inhibition of c-Met using fluorescent substrate by IMAP assay; procedure, shortened: as §4
Hepatocyte growth factor receptor, sequence (P08581 whole entry): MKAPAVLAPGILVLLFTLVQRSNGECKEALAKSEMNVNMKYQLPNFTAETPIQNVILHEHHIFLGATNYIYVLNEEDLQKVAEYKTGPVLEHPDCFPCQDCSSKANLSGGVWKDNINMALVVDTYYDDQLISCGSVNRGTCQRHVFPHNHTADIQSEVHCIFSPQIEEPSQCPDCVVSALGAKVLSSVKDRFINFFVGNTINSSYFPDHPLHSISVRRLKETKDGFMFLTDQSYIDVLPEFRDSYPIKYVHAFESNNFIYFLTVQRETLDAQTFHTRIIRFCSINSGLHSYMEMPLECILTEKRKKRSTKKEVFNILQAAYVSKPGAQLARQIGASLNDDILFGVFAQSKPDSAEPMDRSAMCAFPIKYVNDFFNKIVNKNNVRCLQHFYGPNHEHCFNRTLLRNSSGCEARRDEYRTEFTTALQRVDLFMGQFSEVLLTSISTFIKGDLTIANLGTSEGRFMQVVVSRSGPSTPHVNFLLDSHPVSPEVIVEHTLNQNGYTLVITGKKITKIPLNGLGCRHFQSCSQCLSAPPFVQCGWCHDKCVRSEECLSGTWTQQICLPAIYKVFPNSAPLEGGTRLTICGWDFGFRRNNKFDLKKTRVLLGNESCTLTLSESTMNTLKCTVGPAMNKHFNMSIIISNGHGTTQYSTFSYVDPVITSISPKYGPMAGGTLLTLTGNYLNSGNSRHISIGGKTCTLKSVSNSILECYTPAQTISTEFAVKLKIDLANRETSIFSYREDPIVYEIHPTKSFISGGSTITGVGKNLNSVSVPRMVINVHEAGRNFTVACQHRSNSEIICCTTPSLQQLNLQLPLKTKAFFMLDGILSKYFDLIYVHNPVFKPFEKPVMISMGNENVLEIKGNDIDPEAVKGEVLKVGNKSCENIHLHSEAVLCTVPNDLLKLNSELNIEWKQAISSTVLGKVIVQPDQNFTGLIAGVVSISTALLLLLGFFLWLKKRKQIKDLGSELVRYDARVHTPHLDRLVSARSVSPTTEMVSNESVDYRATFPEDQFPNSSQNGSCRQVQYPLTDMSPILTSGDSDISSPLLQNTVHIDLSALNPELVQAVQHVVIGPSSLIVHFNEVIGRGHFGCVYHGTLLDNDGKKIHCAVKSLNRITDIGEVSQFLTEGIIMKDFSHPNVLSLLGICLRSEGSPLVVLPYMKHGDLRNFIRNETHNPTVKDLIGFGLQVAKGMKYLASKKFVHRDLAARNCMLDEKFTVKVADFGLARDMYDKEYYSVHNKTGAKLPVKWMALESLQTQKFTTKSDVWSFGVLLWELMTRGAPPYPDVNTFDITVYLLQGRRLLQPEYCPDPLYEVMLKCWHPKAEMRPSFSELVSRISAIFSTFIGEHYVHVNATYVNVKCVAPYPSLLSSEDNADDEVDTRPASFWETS

MDA-MB-435 = assay: Antiproliferative activity against human MDA-MB-435 cells assessed as inhibition of S phase after 48 hrs by MTT assay; format: functional, cell-based; conditions: MDA-MB-435, 48 h; procedure, shortened: as §5
[24] = Cell cycle arrest in human SK-MEL-13 cells assessed as effect on G2/M phase progression at 2 uM treated 6 hr post double hydroxyurea-synchrony release using propidium iodide staining by FACS analysis; format: functional, cell-based
[25] = target: Cyclin-dependent kinase 2/cyclin E1 (Homo sapiens, UniProt P24941); assay: Inhibition of human CDK2-GST-tagged cyclin E using his-tagged Rb as substrate after 30 mins by scintillation counting method; format: protein-complex assay
HeLa [26] = assay: Cell cycle arrest in synchronized human HeLa cells assessed as re-joining to form single binuclear cells at 2 uM by time-lapse microscopy; format: functional, cell-based

## CN1CCN(c2ccc(Nc3nc(N)c(C(=O)c4ccc5c(c4)OCCO5)s3)cc2)CC1
[1]
  Activity: 14%
HeLa [2]
  Activity: 4%
MDA-MB-453 [3]
  Activity: Toxic
HeLa [4]
  Activity: 88%
A2058
  Activity: 57%
[5]
  Activity: 65%
HeLa [6]
  Activity: Active
[7]
  IC50: > 100 µM
RKO
  Activity: Toxic
SW480 [8]
  Activity: Toxic
MDA-MB-453 [9]
  IC50: 1450 nM
HeLa [10]
  Activity: 25%
[11]
  Activity: 19%
SW480 [12]
  Activity: Toxic
HeLa [13]
  Time: 12 h
[14]
  IC50: 20 nM
[15]
  Activity: 9%
HeLa [16]
  Activity: 5%
HeLa [17]
  Time: 152 min
HCT-116
  Activity: Toxic
[18]
  Activity: 18%
[19]
  Activity: 77%
HeLa [20]
  Activity: 90%
[21]
  IC50: 29 µM
HeLa [22]
  Activity: 23%
[23]
  IC50: > 20 µM
MDA-MB-435
  IC50: 3060 nM
[24]
  Activity: inactive
[25]
  IC50: 2.36 µM
HeLa [26]
  Activity: Active

## COc1cccc(C(=O)c2sc(Nc3ccc(N4CCN(C(C)C)CC4)cc3)nc2N)c1
[1]
  Activity: 14%
HeLa [2]
  Activity: 4%
MDA-MB-453 [3]
  Activity: Toxic
HeLa [4]
  Activity: 88%
A2058
  Activity: 57%
[5]
  Activity: 65%
HeLa [6]
  Activity: Active
[7]
  IC50: > 100 µM
RKO
  Activity: Toxic
SW480 [8]
  Activity: Toxic
MDA-MB-453 [9]
  IC50: 710 nM
HeLa [10]
  Activity: 25%
[11]
  Activity: 19%
SW480 [12]
  Activity: Toxic
HeLa [13]
  Time: 12 h
[14]
  IC50: 20 nM
[15]
  Activity: 9%
HeLa [16]
  Activity: 5%
HeLa [17]
  Time: 152 min
HCT-116
  Activity: Toxic
[18]
  Activity: 18%
[19]
  Activity: 77%
HeLa [20]
  Activity: 90%
[21]
  IC50: > 100 µM
HeLa [22]
  Activity: 23%
[23]
  IC50: > 20 µM
MDA-MB-435
  IC50: 1200 nM
[24]
  Activity: inactive
[25]
  IC50: 4.14 µM
HeLa [26]
  Activity: Active
